Screening data: PubChem, Johns Hopkins Ion Channel Center
Shown are actives, neighbours in structure and some others; about 3.8% of the full set was active somewhere.
KCNQ1 block – inhibitors of human KCNQ1 channel, primary screen, cell-based, thallium flux, high-throughput; CHO-K1 KCNQ1, FluxOR thallium flux fluorescence; hits give high values; B-score at 10 µM; 310,000 compounds, 1.3% hits;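 active = compounds whose thallium flux B-score, printed positive for inhibition, exceeds three library SD while starting fluorescence stays within three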;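 also: channel opened by potassium depolarization with thallium stimulus after 20 min compound exposure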
KCNK9 inh – KCNK9 potassium channel inhibitors, primary screen, HEK293 cells, thallium flux; 310,000 compounds, 1.2% hits; Potassium channel subfamily K member 9 (Homo sapiens), Q9NPC2; FluxOR thallium flux fluorescence; hits give low values; B-score at 10 µM; AID 488922, 2010;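 active = ratio B-score over 3 SD below the library mean, with starting fluorescence within 5 SD of its mean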;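 also: negative B-score means less thallium flux so channel inhibition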
KCNK3 inh – human KCNK3 channel inhibitors, primary screen, CHO cells, FluxOR thallium flux, B-score; AID 602410, 2012; 340,000 compounds, 0.84% hits; B-score at 10 µM; FluxOR fluorescence; hits give low values;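 active = B-score under library mean minus 4 SD, starting fluorescence ratio at most library mean plus 5 SD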;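 also: more negative B-score means stronger inhibition of thallium flux through KCNK3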
Kir21 inh – inhibitors of mouse Kir2.1 inward-rectifier potassium channel | HEK293-Kir2.1, FluxOR thallium flux fluorescence; hits give low values | B-score at 10 µM | 310,000 compounds, 0.85% hits | AID 1672, 2009;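 active = fluorescence ratio B-score at or below minus 3 SD of library scores, with starting-brightness B-score within 2 SD, cut at about -4.2 in these data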;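 also: channel flux triggered by added potassium and thallium sulfate stimulus; B-score of peak minus minimum fluorescence over baseline after thallium stimulus; more negative B-score means stronger Kir2.1 block with less thallium influx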
hERG rescue – hERG rescue from dofetilide block, primary screen, cell-based, CHO-hERG, FluxOR thallium flux, dofetilide IC70. dofetilide IC70 present. activation (rescue from dofetilide block), less the hit threshold, % at 10 µM. Voltage-gated inwardly rectifying potassium channel KCNH2 (Homo sapiens), Q12809. 310,000 compounds, 0.51% hits;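 active = activation above the mean of controls blocked by dofetilide plus 5 SD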;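 also: thallium influx through hERG after potassium depolarization seen as dye fluorescence rise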
KCNQ1 act – potentiators or activators of KCNQ1 channel, primary screen, cell-based, thallium flux, high-throughput; Potassium voltage-gated channel subfamily KQT member 1 (Homo sapiens), P51787; CHO-K1 KCNQ1, thallium flux FluxOR fluorescence; hits give high values; B-score at 10 µM; 310,000 compounds, 0.35% hits;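 active = fluorescence ratio B-score, a plate-corrected score, at least three library SD, with initial intensity B-score within 5 SD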
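assay system = CHO-K1 cells stably expressing KCNQ1 | medium = assay buffer, equal DMSO in all wells | timing = 37 °C overnight plating, 90-min dark dye load, 20-min compound pretreatment | measured by = kinetic FluxOR thallium fluorescence, 10-s 1-Hz baseline, 110-s post-stimulus read | measure = fluorescence change relative to baseline, converted to B score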
* marks the source's active call; other numbers are inactive results; i = inactive; . = no result given.

SMILES | KCNQ1 block | KCNK9 inh | KCNK3 inh | Kir21 inh | hERG rescue | KCNQ1 act
COc1ccc(C(=O)NC(=S)N2CCC(C)CC2)cc1Br | i | i | i | -2 | 15* | 27*
c1ccc(COc2ccc(OCCCCN3CCCCC3)cc2)cc1 | i | i | i | -4.7* | -14 | i
Cc1cc(C)c(S(=O)(=O)c2ccccc2C)c(N(C)C)n1 | i | i | i | -1.9 | -6 | i
CC1=C(C(=O)Nc2ccccc2)C(c2ccco2)C(C#N)=C(SCc2ccccc2)N1 (configuration not stated) | 11* | i | . | 1.3 | -12 | i
COC(=O)/C(=C\C=C\c1ccccc1)NC(=O)c1ccccc1 | i | i | i | -1.6 | -6 | i
COc1ccc(N(CC(=O)NC2CCCCC2)C(=O)c2ccc(C)s2)c(OC)c1 | i | i | i | 0.69 | -12 | i
Cc1ccc(NC(=O)CSCC(=O)Nc2cc(Cl)ccc2N2CCN(C)CC2)cc1 | i | i | i | -5.2* | -10 | i
COc1ccccc1-c1c(C(F)(F)F)oc2cc(OC(=O)c3cccc([N+](=O)[O-])c3C)ccc2c1=O | i | i | i | -0.04 | -11 | i
CC(C)CN(CC(C)C)C(=O)c1cc(S(=O)(=O)N2CCCCC2)c[nH]1 | i | i | i | -0.37 | -10 | i
Cn1c(O)c(N=NC(=S)Nc2ccccc2F)c2cc(S(=O)(=O)N3CCOCC3)ccc21 | i | i | i | 1 | 11* | i
CCOC(=O)c1c(C)[nH]c(C)c1C(=O)CSc1nc2ccccc2n1CCOC | i | i | i | 1.8 | -10 | i
N#C/C(=C\c1cn[nH]c1-c1ccc(Cl)cc1)C(=O)NC1CC1 | i | i | i | -0.12 | -12 | i
COC(=O)C1CN(C(=O)COc2ccc(C)c(C)c2)c2ccccc2O1 (configuration not stated) | i | i | i | -0.43 | 2 | i
CCC1CCCCN1C(=O)c1cccc(S(=O)(=O)Nc2cc(C(F)(F)F)ccc2Cl)c1 (configuration not stated) | 7* | i | i | -0.33 | -15 | i
O=C(O)c1cccc2c1C(=O)N(Cc1ccccc1)C2 | i | i | i | -1.5 | -11 | i
CS(=O)(=O)N(CC(=O)NC1CCCC1)C1CCCCC1 | i | i | i | -0.31 | 6.5* | i
CCC(C)C(=O)Nc1nc(C)c(-c2csc(Nc3cc(Cl)ccc3OC)n2)s1 (configuration not stated) | i | i | i | -0.33 | -12 | i
C=CCCN(Cc1ccccc1)S(=O)(=O)c1cc(Br)ccc1Br | . | . | i | . | . | .
COc1ccc(C)cc1NS(=O)(=O)c1ccc2c(c1)N(C)CCO2 | i | i | i | -5.6* | 1 | i
CC1CC(C)CN(C(=O)c2ccc(C#N)cc2)C1 (configuration not stated) | i | i | i | -2 | -6 | i
O=C(c1ccco1)N1CCN(c2nc(C3CC3)nc3c2nnn3Cc2ccccc2Cl)CC1 | 6* | i | i | -2.4 | -11 | i
CSc1sc(-c2nnc(SCC(=O)Nc3ccc(Cl)cc3)n2C)c2c1C=CCC2 | i | i | i | 1.3 | -7 | i
CN(C(=O)c1cccc(NC(=O)Cc2ccc(NC(=O)C3CCN(C(=O)C4CCC4)CC3)cc2)c1)C1CCC1 | . | . | i | . | . | .
CCCc1cc(=O)[nH]c(SCC(=O)c2ccc3c(c2)NC(=O)CO3)n1 | i | i | i | -0.83 | -13 | i
Cc1ccccc1NC(=S)NCCC(c1ccccc1)c1ccccc1 | 7* | i | i | -2.5 | -6 | i
SMILES | KCNQ1 block | KCNK9 inh | KCNK3 inh | Kir21 inh | hERG rescue | KCNQ1 act
COc1ccccc1C(=O)NCCC(=O)N(Cc1ccco1)Cc1cccs1 | i | i | i | -4.2 | -11 | i
C/C(=N\OCc1ccc(C#N)cc1)c1cc2ccccc2o1 | i | i | i | 0.21 | -10 | i
CCc1ccc(NC(=O)C(=O)NNC(=O)COc2cccc(OC)c2)cc1 | i | i | i | -1.5 | 7.2* | 28*
O=C(NCCc1c[nH]c2ccccc12)Nc1ccccc1 | i | -6.9* | i | -1.3 | -11 | i
Cc1nnc(C)c2c(C)n(C(c3ccccc3)c3ccccc3)c(C)c12 | i | i | i | -4.5* | -22 | i
O=C(NC(=S)Nc1nc2c(s1)CCCC2)c1ccc(C(=O)c2ccccc2)cc1 | i | i | i | 1.9 | 14* | 9*
COc1ccc(S(=O)(=O)N2CCN(C(=O)CCc3c[nH]c4ccccc34)CC2)cc1 | . | . | i | . | . | .
O=c1c2ccccc2c(C=NCCc2ccccc2)c(O)n1Cc1ccccc1 | 6* | i | i | -0.22 | -14 | i
COc1cc(/C=C2/C(=N)N3C(=NC2=O)SN=C3S(C)(=O)=O)ccc1OC(=O)c1ccco1 | i | i | i | -0.33 | -7 | i
C=CCN(CC=C)C(=S)NC(=O)c1ccc(OC)cc1 | i | i | i | 0.12 | 28* | 13*
CN(C)CCNC(=O)c1csc(Nc2cccc3ccccc23)n1 | i | i | i | 0.29 | -4 | i
COc1cc(/C=N/N(c2ccccc2)c2ccccc2)ccc1O | 11* | i | i | -1.7 | -2 | i
O=C(NCc1ccccn1)C1CCN(Cc2cccc(OCc3ccccc3)c2)CC1 | i | i | i | -0.14 | -6 | 8*
NC(=O)c1cc2n(n1)C(C(F)(F)F)CC(c1ccco1)N2 (configuration not stated) | i | i | i | 1.5 | 0 | i
C=CCn1c(SCC)nc2sc3c(c2c1=O)CCc1ccccc1-3 | i | i | i | 0.33 | -10 | i
COc1cc(C(=S)N2CCN(c3cccc(Cl)c3)CC2)ccc1O | i | i | i | -1 | 5.8* | i
CNS(=O)(=O)c1cc(Nc2ncnc3sccc23)ccc1C | i | i | i | -1.1 | -4 | i
O=C(CCN1C(=O)C2CCCCC2C1=O)Nc1nc(-c2ccccc2)cs1 (configuration not stated) | i | i | i | 0.76 | -9 | i
O=C(N/N=C/c1ccc(O)cc1O)/C(=C/c1ccccc1)CCO | i | i | i | 0.32 | -15 | i
